A selection: hits, their analogues and other compounds. The true share with any hit is near 1.6%.
H9c2 protect – protects H9c2 cardiomyocytes from peroxide injury. protection from H2O2 cell death, % at 20 µM. 360,000 tested, 0.63% active. H2O2 injury protection, ATPLite, 2 h;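 active = compounds giving at least 50% protection of heart cells from peroxide-induced death in the single-dose screen, raw or plate-pattern-corrected value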;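 also: 0% = DMSO wells with peroxide and 100% = DMSO wells without peroxide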
ARFGAP1 inhibitor – inhibitors of rat ARFGAP1 | 360,000 tested, 0.26% active | inhibition, % at 16.5 µM | Arfgap1-stimulated ARF1 GTP hydrolysis, GDP FP detection | Q62848;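 active = inhibition above a per-plate limit, mean inhibition of low control wells plus 3 SD, cut at about 25% in these data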;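 also: 0% = DMSO wells with enzyme and 100% = wells lacking Arfgap1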
Target sequence (Q62848 1-136 limits assumed): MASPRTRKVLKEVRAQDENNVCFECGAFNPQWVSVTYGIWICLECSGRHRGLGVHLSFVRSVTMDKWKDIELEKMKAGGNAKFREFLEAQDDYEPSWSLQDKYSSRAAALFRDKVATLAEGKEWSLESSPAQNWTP
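Replicates: Single well per compound | Assay system: Truncated rat Arfgap1 GAP domain | Control set: No-Arfgap1 wells (100%) versus DMSO full-reaction wells (0%) | Times: Enzyme reaction 120 min at 25 °C after 20 min preincubation | Reagent: Human ARF1(Δ1-17)-GTP substrate | Measured by: Tracer-displacement fluorescence polarization with EDTA stop, 620/688 nm | Measure: Percent inhibition of Arfgap1-stimulated GTP hydrolysis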
Neddylation inh – inhibitors of human cullin neddylation; TR-FRET cullin neddylation, biochemical; inhibition, % at 25 µM; 360,000 tested, 0.58% active; in the data active = inhibition above about 36%
ASAP1 inh – inhibitors of human ASAP1 ArfGAP activity | Q9ULH1 | ASAP1-stimulated ARF1 GTP hydrolysis, GDP FP detection | inhibition, % at 16.5 µM | 360,000 tested, 0.19% active | AID 624377; in the data active = inhibition above about 25%;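 also: 0% = vehicle with enzyme and substrate and 100% = no enzyme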
Target sequence (Q9ULH1 325-724 limits assumed): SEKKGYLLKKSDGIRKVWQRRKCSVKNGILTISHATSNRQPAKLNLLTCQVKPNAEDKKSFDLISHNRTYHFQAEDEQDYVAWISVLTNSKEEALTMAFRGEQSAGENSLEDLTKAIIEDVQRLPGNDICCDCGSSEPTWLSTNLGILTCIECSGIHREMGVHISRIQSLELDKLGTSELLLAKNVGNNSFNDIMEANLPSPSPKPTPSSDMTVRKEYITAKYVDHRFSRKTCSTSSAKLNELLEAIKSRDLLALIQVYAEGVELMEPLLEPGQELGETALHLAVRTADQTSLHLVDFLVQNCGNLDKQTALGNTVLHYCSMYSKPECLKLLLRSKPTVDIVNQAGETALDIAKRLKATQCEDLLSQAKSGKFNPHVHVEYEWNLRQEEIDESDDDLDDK
* = called active by the depositor.

For COc1ccc2oc(C(=O)OCC(=O)N3C(C)CCCC3C)c(C)c2c1 (stereo not drawn) the results were H9c2 protect 0, ARFGAP1 inhibitor -2 and ASAP1 inh 8.
Screening Cc1ccccc1OCC(=O)NNC(=O)Cn1[nH]c(=O)c2ccccc2c1=O returned H9c2 protect 53*, ARFGAP1 inhibitor 3, Neddylation inh 2 and ASAP1 inh -1.
For Cc1[nH]c2ccccc2c1C(=O)C(C)OC(=O)c1ccccc1NCCO (stereo not drawn) the results were H9c2 protect 1, ARFGAP1 inhibitor 6, Neddylation inh 54* and ASAP1 inh 2.
`CCCCN(CC)C(=O)c1cc2c(=O)n3cccc(C)c3nc2s1` gave H9c2 protect 5, ARFGAP1 inhibitor 1, Neddylation inh 62* and ASAP1 inh -11.
`Oc1c(Br)cc(Br)cc1C=Nc1cccnc1` gave H9c2 protect 52*, ARFGAP1 inhibitor -9, Neddylation inh -1 and ASAP1 inh 11.
Screening c1ccc(CNc2nc(-c3cccnc3)nc3ccccc23)cc1 returned H9c2 protect 0, ARFGAP1 inhibitor -7, Neddylation inh 17 and ASAP1 inh 13.
`CCN(CC)S(=O)(=O)c1cccc(C(=O)N/N=C/c2ccc(O)c(O)c2O)c1` gave H9c2 protect 42, ARFGAP1 inhibitor 16, Neddylation inh -16 and ASAP1 inh -15.
For CCOc1cc(S(=O)(=O)NCc2ccc(OC)cc2)c(OCC)cc1-n1cnnn1 the results were H9c2 protect 6, ARFGAP1 inhibitor -9, Neddylation inh 20 and ASAP1 inh -12.
CCOc1ccc(-n2cc(-c3ccccc3)c3c(N4CCOCC4)ncnc32)cc1 was read as H9c2 protect 63*, ARFGAP1 inhibitor -8, Neddylation inh 26 and ASAP1 inh -7.
COc1ccc(/C=N/NC(=O)c2nc(-c3ccccc3)n(-c3ccccc3)n2)c(O)c1 was read as H9c2 protect 61*, ARFGAP1 inhibitor -4, Neddylation inh 48* and ASAP1 inh -18.
O=C(NCCc1ccc(F)cc1)C(=O)Nc1cc2c3c(c1)CC(=O)N3CCC2 was read as H9c2 protect 53*, ARFGAP1 inhibitor -9, Neddylation inh 6 and ASAP1 inh 5.
Screening O=C(N/N=C/c1ccc(Cl)cc1Cl)c1ccncc1 returned H9c2 protect 3, ARFGAP1 inhibitor 7, Neddylation inh -15 and ASAP1 inh -2.
COC(=O)c1cc(-c2ccc3c(c2)OCO3)nc2ccccc12 was read as H9c2 protect 8, ARFGAP1 inhibitor 3 and ASAP1 inh -3.
Screening COc1cc(NC(=O)CSc2ccc(-c3ccccn3)nn2)cc(OC)c1 returned H9c2 protect 70*, ARFGAP1 inhibitor -1, Neddylation inh -20 and ASAP1 inh 1.
Screening O=c1cc(-c2ccccc2)[nH]c2nc3ccccc3n12 returned H9c2 protect -29, ARFGAP1 inhibitor 1 and ASAP1 inh -7.
For NC(=Nc1ccccc1)N(c1ccccc1)c1ccccc1 the results were H9c2 protect 1, ARFGAP1 inhibitor 10, Neddylation inh 4 and ASAP1 inh -3.
For O=C(N/N=C\c1ccccn1)C1COc2cc3ccccc3cc2O1 (stereo not drawn) the results were H9c2 protect 86*, ARFGAP1 inhibitor 9, Neddylation inh -21 and ASAP1 inh 0.
`O=C1CSC(=S)N1N=Cc1c(O)ccc2ccccc12` gave H9c2 protect 56*, ARFGAP1 inhibitor -3, Neddylation inh -37 and ASAP1 inh -9.
Screening COc1cc(C(=O)Nc2nc(-c3cccs3)cs2)cc(OC)c1OC returned H9c2 protect 81*, ARFGAP1 inhibitor 6, Neddylation inh -28 and ASAP1 inh 0.
O=C(N[C@H](C(=O)N1CCC[C@H]1C(=O)NCc1ccccc1)C1CCCCC1)c1ccccc1 was read as ARFGAP1 inhibitor 0 and ASAP1 inh -6.
For COc1ccc(N2C(=O)c3ccccc3NC23CCCCC3)cc1 the results were H9c2 protect -15, ARFGAP1 inhibitor -3, Neddylation inh 41* and ASAP1 inh -6.
`Cc1cccc(NC(=O)CSc2cc(C(=O)c3nccn3C)c3ccccc3n2)c1` gave H9c2 protect -8, ARFGAP1 inhibitor 7, Neddylation inh -23 and ASAP1 inh 3.
Screening O=C1C(=O)c2cccnc2-c2ncccc21 returned H9c2 protect -17, ARFGAP1 inhibitor -19, Neddylation inh -36 and ASAP1 inh 1.
CC(=O)Nc1cccc(-c2ccnc3c2CC(C)(C(=O)NCc2cccs2)O3)c1 (stereo not drawn) was read as H9c2 protect 4, ARFGAP1 inhibitor 13, Neddylation inh 1 and ASAP1 inh 2.
Screening CC(C)(C)N=Cc1c(O)ccc2oc3c(c12)CCCC3 returned H9c2 protect 73*, ARFGAP1 inhibitor -1, Neddylation inh 12 and ASAP1 inh 1.
`CCCCCCn1nc(C(=O)OCC(=O)c2c(N)n(C)c(=O)n(C)c2=O)c2ccccc2c1=O` gave H9c2 protect 38, ARFGAP1 inhibitor 15, Neddylation inh -8 and ASAP1 inh -1.
Screening O=c1[nH]nc(CNc2ccc(C(F)(F)F)cc2)c2ccccc12 returned H9c2 protect 69*, ARFGAP1 inhibitor 9, Neddylation inh -5 and ASAP1 inh 10.
Screening COc1cc(/C=N/NC(=O)c2ccncc2)ccc1OC(=O)c1ccccc1Cl returned H9c2 protect 74*, ARFGAP1 inhibitor 7, Neddylation inh -9 and ASAP1 inh 14.
For COc1ccc(-n2cc(CNCc3cnc4ccccn34)c(-c3cccc(F)c3)n2)cc1 the results were H9c2 protect 10, ARFGAP1 inhibitor 10, Neddylation inh 42* and ASAP1 inh 16.
COC(=O)C1=C(C)N(Cc2cccc(C(F)(F)F)c2)C(=NCc2ccc3c(c2)OCO3)NC1c1ccccc1C(F)(F)F (stereo not drawn) was read as ARFGAP1 inhibitor -9 and ASAP1 inh 3.
For O=c1[nH]c2cc(O)ccc2c2ccccc12 the results were H9c2 protect 57*, ARFGAP1 inhibitor -6, Neddylation inh -24 and ASAP1 inh -9.
For O=C(CN1CCCC1)N1CCCc2c1c(=O)oc1ccc(OCc3ccccc3)cc21 the results were H9c2 protect 11, ARFGAP1 inhibitor -13, Neddylation inh 50* and ASAP1 inh 3.
CCCCCn1cc(CCC(=O)Nc2ccc(Oc3cccnc3)cc2)c2ccccc21 was read as ARFGAP1 inhibitor 9 and ASAP1 inh 0.
Cc1csc(-c2nc3ccccc3n2C(C(=O)NC(C)(C)C)c2ccccc2)c1 (stereo not drawn) was read as ARFGAP1 inhibitor -5, Neddylation inh 31 and ASAP1 inh 17.
For COCCN1C(=O)[C@H]2C[C@@]13O[C@H](c1ccc(C(F)(F)F)cc1)N=C3C[C@H](c1ccccc1)[C@H]2C the results were ARFGAP1 inhibitor -11 and ASAP1 inh -10.
`CCOc1ccc2[nH]c(C(=O)N/N=C/c3ccc(OC)cc3)cc2c1` gave H9c2 protect 9, ARFGAP1 inhibitor -2, Neddylation inh 34 and ASAP1 inh 8.
For CCOc1ccc(C(=O)COC(=O)Cc2n[nH]c(=O)c3ccccc23)cc1 the results were H9c2 protect 44, ARFGAP1 inhibitor 0, Neddylation inh -162 and ASAP1 inh -5.
